Measurements of several laboratories.
Target: Serine/threonine-protein kinase 32A (STK32A, Homo sapiens, UniProt Q8WU08)

Cc1c(NC(=O)c2cc(C(N)=O)nc3cc(F)ccc23)c(C(F)(F)F)nn1Cc1ccc(C(C)(C)C)cc1  remaining binding (cell-free assay; competition with immobilised ligand; 1 µM): 100%
CN(CCCC(F)(F)F)c1nccc(-c2cnn3ncccc23)n1  remaining binding (binding; 1 µM): 100%
COc1cnc(Nc2cccc(S(N)(=O)=O)c2)nc1N1CCN(c2ccccc2)CC1  remaining binding (binding; competition with immobilised ligand; 1 µM): 94%
CN(C(=O)c1ccccc1)c1cc(N(C)c2ccc3c(c2)CCc2ccc(C(=O)NCCN4CCOCC4)cc2C3=O)ccc1F  remaining binding (cell-free assay; competition with immobilised ligand; 1 µM): 68%
FC(F)(F)Oc1cccc(-c2cnc3ccc(-c4ccncc4)nn23)c1  remaining binding (binding; competition with immobilised ligand; 5 µM): 75%
NS(=O)(=O)c1cc(NC(=O)Cc2ccccc2)ccc1Oc1cccc(Cl)c1  remaining binding (cell-free assay; competition with immobilised ligand; 1 µM): 100%
Nc1ncc2c(n1)-c1c([nH]c3ccc(C#CC4CC4)cc13)CCCC2  remaining binding (binding; competition with immobilised ligand; 1 µM): 80%
C[C@@H]1CCN(c2nccc(-c3cnn4ncccc34)n2)C1  remaining binding (binding; 1 µM): 71%
O=C(c1ccc(Nc2ncc(Cl)c(-c3cc4ccccc4s3)n2)cc1)N1CCC(N2CCCC2)CC1  remaining binding (binding; competition with immobilised ligand; 1 µM): 68%
N#CC1(c2ccccn2)CCN(Cc2cc(C(=O)N3CCCC3)c(=O)n3ccccc23)CC1  remaining binding (cell-free assay; competition with immobilised ligand; 1 µM): 98%
N[C@@H]1CCN(c2nccc(-c3cnn4ncccc34)n2)C1  remaining binding (binding; 1 µM): 98%
C[C@@H](c1ccc(-n2cnc3c(N)ncnc32)cc1)N1CCc2nn(C)c(Cc3ccccc3)c2C1=O  remaining binding (binding; competition with immobilised ligand; 0.1 µM): 94%
O=C(Nc1c[nH]nc1C(=O)NC1CCNCC1)c1cc(F)cc(F)c1  remaining binding (binding; competition with immobilised ligand; 1 µM): 95%
CC1CCCN1c1nccc(-c2cnn3ncccc23)n1 (stereo not shown)  remaining binding (binding; 1 µM): 100%
CCC(=O)N[C@H]1CC[C@@H](C(=O)N(C)c2ccc(-c3nc4ccccc4o3)cc2)C1  remaining binding (cell-free assay; competition with immobilised ligand; 1 µM): 98%
CN(C)c1nccc(-c2cnn3ncccc23)n1  remaining binding (binding; 1 µM): 81%
Cc1cnc(Nc2ccc(C(=O)N3CCC(N4CCCC4)CC3)cc2)nc1-c1cc2ccccc2s1  remaining binding (binding; competition with immobilised ligand; 1 µM): 79%
COc1ccc2c(c1)O[C@H](c1ccc(OC)c(OC)c1)C[C@@H]2NC(=O)C1(c2ccc3c(c2)OC(F)(F)O3)CC1  remaining binding (cell-free assay; competition with immobilised ligand; 1 µM): 100%
CN(C)c1ncc(F)c(-c2cnn3ncccc23)n1  remaining binding (binding; 1 µM): 100%
O=C(NCCCN1CCOCC1)c1ccc(Nc2ncc(Cl)c(-c3ccc(Cl)s3)n2)cc1  remaining binding (binding; competition with immobilised ligand; 1 µM): 93%
CN(c1ccnc(CNc2nc(Nc3ccc4c(c3)CC(=O)N4)ncc2C(F)(F)F)n1)S(C)(=O)=O  remaining binding (cell-free assay; competition with immobilised ligand; 1 µM): 72%
CCN1CCN(Cc2ccc(C(=O)Nc3ccc(C)c(Oc4ccc5c(c4)CC(=O)N5)c3)cc2C(F)(F)F)CC1  remaining binding (binding; competition with immobilised ligand; 1 µM): 100%
